Results reported in ChEMBL document CHEMBL1140647, “Synthesis and evaluation of potent and selective beta3 adrenergic receptor agonists containing heterobiaryl carboxylic acids” (Bioorg Med Chem Lett, 2007).
pEC50: −log10 of the molar value.

Tests used:
Homo sapiens [1] = organism: Homo sapiens; assay: Selectivity ratio of pEC50 for human beta-3 adrenergic receptor over beta-1 adrenergic receptor
In short: (§1)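 Ratio of […]. pEC50 values come from cAMP accumulation in CHO cells expressing cloned human β1, β2 or β3 receptors.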

[2] = biological target: T1, Beta-1 adrenergic receptor (Homo sapiens, UniProt P08588); assay: Agonist activity at human beta-1 adrenergic receptor expressed in CHO cells assessed as cAMP accumulation; assay type: functional, cell-based
In short: (§2)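 cAMP accumulation measured in CHO cells expressing the cloned human receptor subtype. Potency given as pEC50; Emax is the fitted maximal response of the concentration-response, expressed as percent of the maximal response to R-(−)-isoproterenol. Values are from n ≥ 3 experiments unless noted (some n = 2), with standard deviation within 10%.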
Target sequence in this assay (P08588 whole entry): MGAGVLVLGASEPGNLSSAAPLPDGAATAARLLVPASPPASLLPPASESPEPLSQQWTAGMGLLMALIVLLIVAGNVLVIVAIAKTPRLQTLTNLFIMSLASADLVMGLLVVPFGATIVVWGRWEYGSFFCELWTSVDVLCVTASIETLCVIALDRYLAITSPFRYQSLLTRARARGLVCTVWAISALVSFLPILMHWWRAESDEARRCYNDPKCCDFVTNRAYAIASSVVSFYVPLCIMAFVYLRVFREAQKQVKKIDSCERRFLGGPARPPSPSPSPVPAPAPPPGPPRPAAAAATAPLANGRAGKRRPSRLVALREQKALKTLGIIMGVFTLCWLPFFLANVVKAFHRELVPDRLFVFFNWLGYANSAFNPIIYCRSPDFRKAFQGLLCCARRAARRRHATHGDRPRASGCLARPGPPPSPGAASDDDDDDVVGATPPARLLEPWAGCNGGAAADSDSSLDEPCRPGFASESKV

[3] = biological target: T2, Beta-3 adrenergic receptor (Homo sapiens, UniProt P13945); assay: Agonist activity at human beta-3 adrenergic receptor expressed in CHO cells assessed as cAMP accumulation; assay type: functional, cell-based; in short: as §2
Target sequence in this assay (P13945 whole entry): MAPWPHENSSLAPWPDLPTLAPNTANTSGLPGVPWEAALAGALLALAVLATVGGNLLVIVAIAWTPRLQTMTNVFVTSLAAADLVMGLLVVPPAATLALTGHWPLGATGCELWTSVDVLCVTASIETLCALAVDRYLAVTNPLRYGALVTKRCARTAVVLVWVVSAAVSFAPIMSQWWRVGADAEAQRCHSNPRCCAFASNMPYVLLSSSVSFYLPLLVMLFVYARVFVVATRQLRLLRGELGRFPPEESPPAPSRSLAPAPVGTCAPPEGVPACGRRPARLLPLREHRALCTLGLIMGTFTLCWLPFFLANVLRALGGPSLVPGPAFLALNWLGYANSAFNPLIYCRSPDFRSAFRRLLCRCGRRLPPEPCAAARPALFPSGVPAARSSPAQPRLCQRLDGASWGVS

[4] = biological target: T2, Beta-3 adrenergic receptor; assay: Agonist activity at human beta-3 adrenergic receptor expressed in CHO cells assessed as cAMP accumulation relative to R-(-)-isoproterenol; assay type: functional, cell-based; in short: as §2
Target sequence in this assay (P13945 whole entry, looked up): as the sequence (P13945 whole entry) above

[5] = Half life in dog at 0.2 mg/kg, iv; assay type: ADME, organism-based, Canis lupus familiaris; design: dose 0.2 mg/kg, route intravenous; settings: in vivo
In short: (§3)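 Single intravenous dose of 0.2 mg/kg. Plasma drug levels measured by LC–MS/MS, and clearance and half-life derived from them.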

[6] = biological target: T1, Beta-1 adrenergic receptor; assay: Agonist activity at human beta-1 adrenergic receptor expressed in CHO cells assessed as cAMP accumulation relative to R-(-)-isoproterenol; assay type: functional, cell-based; in short: as §2
Target sequence in this assay (P08588 whole entry, looked up): as the sequence (P08588 whole entry) above

[7] = biological target: T3, Beta-2 adrenergic receptor (Homo sapiens, UniProt P07550); assay: Agonist activity at human beta-2 adrenergic receptor expressed in CHO cells assessed as cAMP accumulation; assay type: functional, cell-based; in short: as §2
Target sequence in this assay (P07550 whole entry): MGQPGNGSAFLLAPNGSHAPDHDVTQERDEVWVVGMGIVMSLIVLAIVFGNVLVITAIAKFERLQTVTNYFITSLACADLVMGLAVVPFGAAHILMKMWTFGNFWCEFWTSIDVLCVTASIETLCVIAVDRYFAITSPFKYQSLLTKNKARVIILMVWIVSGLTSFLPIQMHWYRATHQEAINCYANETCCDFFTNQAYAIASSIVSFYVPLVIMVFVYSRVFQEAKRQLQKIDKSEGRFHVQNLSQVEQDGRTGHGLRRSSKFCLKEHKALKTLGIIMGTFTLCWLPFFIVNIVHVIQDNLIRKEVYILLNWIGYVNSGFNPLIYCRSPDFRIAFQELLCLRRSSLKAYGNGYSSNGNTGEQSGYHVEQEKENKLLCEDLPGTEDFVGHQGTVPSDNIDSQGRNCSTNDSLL

Homo sapiens [8] = organism: Homo sapiens; assay: Selectivity ratio of pEC50 for human beta3 adrenergic receptor over beta-2 adrenergic receptor; in short: as §1
[9] = Plasma clearance in dog at 0.2 mg/kg, iv; assay type: ADME, organism-based, Canis lupus familiaris; design: dose 0.2 mg/kg, route intravenous; in short: as §3
[10] = biological target: T3, Beta-2 adrenergic receptor; assay: Agonist activity at human beta-2 adrenergic receptor expressed in CHO cells assessed as cAMP accumulation relative to R-(-)-isoproterenol; assay type: functional, cell-based; in short: as §2
Target sequence in this assay (P07550 whole entry, looked up): as the sequence (P07550 whole entry) above

Mus musculus [11] = assay: Reduction of glucose level in db/db mouse serum at 0.3 mg/kg, po bid for 14 days; assay type: functional
In short: (§4)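 Male db/db mice, 60 days old at the start of dosing, 10 per group. Dosed by oral gavage twice daily for 14 days in 0.025 M methanesulfonic acid vehicle, with dosing solutions prepared fresh daily. Day 0 baseline taken from 10 exsanguinated mice. Mice were sacrificed on days 7 and 14, and serum glucose was measured on an automated chemistry analyzer against vehicle-treated mice.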

Mus musculus [12] = assay: Reduction of glucose level in db/db mouse serum at 0.1 mg/kg, po bid for 14 days; assay type: functional; in short: as §4
Mus musculus [13] = assay: Reduction of glucose level in db/db mouse serum at 0.03 mg/kg, po bid for 14 days; assay type: functional; in short: as §4
Mus musculus [14] = assay: Reduction of glucose level in db/db mouse serum at 1 mg/kg, po bid for 14 days; assay type: functional; in short: as §4

Row | Selectivity ratio (Homo sapiens [1]) | pEC50 [2] | pEC50 [3] | Emax [4] [%] | half-life [5] [h] | Emax [6] [%] | pEC50 [7] | Selectivity ratio (Homo sapiens [8]) | clearance [9] [mL/min/kg] | Emax [10] [%] | SMILES | Activity (Mus musculus [11]) [mg/dL] | Activity (Mus musculus [12]) [mg/dL] | Activity (Mus musculus [13]) [mg/dL] | Activity (Mus musculus [14]) [mg/dL]
1 | 100 | 6.40 | 8.40 | 102 | ≤ 1 | 14 | 6.50 | 79 | 5.3 | 49 | C[C@H](CNc1cccc(-c2ocnc2C(=O)O)c1)NC[C@H](O)c1cccc(Cl)c1 | – | – | – | –
2 | 3 | 7.70 | 8.20 | 100 | – | 21 | 7.30 | 8 | – | 41 | C[C@H](CNc1ccc(-c2nc(C(=O)O)cs2)cc1)NC[C@H](O)c1cccc(Cl)c1 | – | – | – | –
3 | 5 | – | – | – | – | – | – | 3 | – | – | C[C@H](CNc1ccc(CC(=O)O)cc1)NC[C@H](O)c1cccc(Cl)c1 | – | – | – | –
4 | 630 | 5.30 | 8.10 | 91 | 6.1 | < 5 | 5.60 | 320 | 0.65 | < 5 | O=C(O)c1ccoc1-c1cccc(NCCNC[C@H](O)c2cccc(Cl)c2)c1 | 191 | 255 | 376 | 183
5 | 20 | 7.60 | 8.90 | 90 | ≤ 1 | 24 | 6.40 | 320 | 5.3 | 55 | C[C@H](CNc1ccc(-c2ocnc2C(=O)O)cc1)NC[C@H](O)c1cccc(Cl)c1 | – | – | – | –
6 | 3200 | 5.40 | 8.90 | 103 | 1.6 | < 2 | 5.30 | 4000 | 1.5 | < 5 | O=C(O)c1ccsc1-c1cccc(NCCNC[C@H](O)c2cccc(Cl)c2)c1 | – | – | – | –
7 | 8 | 7.92 | 8.80 | 100 | – | 19 | 7.30 | 32 | – | 63 | C[C@H](CNc1ccc(-c2csc(C(=O)O)n2)cc1)NC[C@H](O)c1cccc(Cl)c1 | – | – | – | –
8 | 250 | 7.00 | 9.40 | 96 | – | 14 | 6.20 | 1600 | – | 19 | C[C@H](CNc1ccc(-c2sccc2C(=O)O)cc1)NC[C@H](O)c1cccc(Cl)c1 | – | – | – | –
9 | 0.8 | 7.90 | 7.80 | 92 | – | 23 | 7.00 | 6 | – | 53 | C[C@H](CNc1ccc(-c2nc(C(=O)O)co2)cc1)NC[C@H](O)c1cccc(Cl)c1 | – | – | – | –
10 | 10 | – | – | – | – | – | – | 16 | – | – | C[C@H](CNc1ccc(CCC(=O)O)cc1)NC[C@H](O)c1cccc(Cl)c1 | – | – | – | –
11 | 63 | 7.70 | 9.50 | 85 | ≤ 1 | 18 | 7.10 | 250 | 5.3 | 36 | C[C@H](CNc1ccc(-c2occc2C(=O)O)cc1)NC[C@H](O)c1cccc(Cl)c1 | – | – | – | –
12 | 50 | 7.00 | 8.70 | 97 | – | 20 | 7.00 | 50 | – | 76 | C[C@H](CNc1cccc(-c2csc(C(=O)O)n2)c1)NC[C@H](O)c1cccc(Cl)c1 | – | – | – | –
13 | 100 | 7.10 | 9.10 | 97 | ≤ 1 | 21 | 6.80 | 200 | 5.3 | 48 | C[C@H](CNc1cccc(-c2nc(C(=O)O)cs2)c1)NC[C@H](O)c1cccc(Cl)c1 | – | – | – | –
14 | 400 | 7.00 | 9.60 | 87 | ≤ 1 | 14 | 6.90 | 500 | 5.3 | 38 | C[C@H](CNc1cccc(-c2occc2C(=O)O)c1)NC[C@H](O)c1cccc(Cl)c1 | – | – | – | –
15 | 10 | 6.80 | 7.80 | 115 | – | 30 | 6.90 | 8 | – | 39 | C[C@H](CNc1cccc(-c2nc(C(=O)O)co2)c1)NC[C@H](O)c1cccc(Cl)c1 | – | – | – | –
16 | 20000 | 5.90 | 10.20 | 85 | ≤ 1 | < 7 | 6.10 | 13000 | 5.3 | 9 | C[C@H](CNc1cccc(-c2sccc2C(=O)O)c1)NC[C@H](O)c1cccc(Cl)c1 | – | – | – | –
